Assay results: publication PMC2758331 (Biochemistry, 2009)

Key:
mDia1-FH2 [1] = biological target: T1, mDia1-FH2 (Mus musculus, UniProt O08808); test: equilibrium dialysis, direct binding to mDia1-FH2
mDia3-FH2 [2] = biological target: T2, mDia3-FH2 (Mus musculus, UniProt O70566); test: equilibrium dialysis, direct binding to mDia3-FH2
FRL1-(FH1-FH2) = biological target: T3, FRL1-(FH1-FH2) (Mus musculus, UniProt Q9JL26); test: pyrene-actin polymerization assay, actin assembly by FRL1; format: biochemical; conditions: at 50 μM
T3 sequence (Q9JL26 627-1018 limits assumed): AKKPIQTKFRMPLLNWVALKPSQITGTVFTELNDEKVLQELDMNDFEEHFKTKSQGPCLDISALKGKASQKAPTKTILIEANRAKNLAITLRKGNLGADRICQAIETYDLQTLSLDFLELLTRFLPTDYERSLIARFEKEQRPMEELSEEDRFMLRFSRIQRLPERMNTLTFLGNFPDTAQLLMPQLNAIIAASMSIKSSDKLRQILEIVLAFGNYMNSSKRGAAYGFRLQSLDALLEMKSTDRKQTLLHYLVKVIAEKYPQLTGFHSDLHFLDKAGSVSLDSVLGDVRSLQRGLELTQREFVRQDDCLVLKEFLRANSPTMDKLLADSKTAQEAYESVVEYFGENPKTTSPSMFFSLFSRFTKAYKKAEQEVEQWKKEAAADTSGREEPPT
Procedure, shortened: (§1)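 Pyrene-actin polymerization (emission read at 410 nm) driven by 2.5 nM mDia2-FH2, 20 nM INF2-(FH1-FH2) or 200 nM FRL1-(FH1-FH2), with the test compound titrated. Fluorescence corrected for compound quenching. Dose-response curves derived from the polymerization traces give IC50 and Hill coefficient.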

mDia1-FH2 [3] = biological target: T1, mDia1-FH2; test: pyrene-actin polymerization assay, actin assembly by mDia1-FH2; format: biochemical
Procedure, shortened: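 Recombinant mouse mDia1 FH2 domain (aa 748–1175) at 2.5 nM with 4 μM actin (5% pyrene-labelled), across a range of test compound concentrations. Polymerization followed by pyrene fluorescence (emission 410 nm). Signal corrected for quenching by the test compound. Dose-response curves calculated from the polymerization curves give IC50 and Hill coefficient.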

INF2-(FH1-FH2) = INF2-(FH1-FH2) (Mus musculus, UniProt Q0GNC1); test: pyrene-actin polymerization assay, actin assembly by INF2; format: biochemical; conditions: at saturating concentrations
INF2-(FH1-FH2), sequence (Q0GNC1 589-979 limits assumed): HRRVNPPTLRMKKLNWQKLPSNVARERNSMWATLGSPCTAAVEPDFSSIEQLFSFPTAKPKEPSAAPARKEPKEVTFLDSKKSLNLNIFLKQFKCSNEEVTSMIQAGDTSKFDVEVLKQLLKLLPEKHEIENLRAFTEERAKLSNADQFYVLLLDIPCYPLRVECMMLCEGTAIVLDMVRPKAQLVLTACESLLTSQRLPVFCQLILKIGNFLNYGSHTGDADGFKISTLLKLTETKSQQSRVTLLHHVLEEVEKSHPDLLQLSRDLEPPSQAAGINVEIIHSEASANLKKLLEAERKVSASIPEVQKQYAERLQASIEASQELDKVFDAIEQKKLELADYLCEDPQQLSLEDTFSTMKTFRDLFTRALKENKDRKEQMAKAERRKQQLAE
Procedure, shortened: as §1

actin = actin (Oryctolagus cuniculus, UniProt P68135); test: spontaneous polymerization of actin alone; format: biochemical; conditions: concentrations up to 50 μM
mDia2-FH2 = mDia2-FH2 (Mus musculus, UniProt Q9Z207); test: pyrene-actin polymerization assay, actin assembly by mDia2-FH2; format: biochemical; conditions: potency and Hill coefficients
mDia2-FH2, sequence (Q9Z207 615-1013 limits assumed): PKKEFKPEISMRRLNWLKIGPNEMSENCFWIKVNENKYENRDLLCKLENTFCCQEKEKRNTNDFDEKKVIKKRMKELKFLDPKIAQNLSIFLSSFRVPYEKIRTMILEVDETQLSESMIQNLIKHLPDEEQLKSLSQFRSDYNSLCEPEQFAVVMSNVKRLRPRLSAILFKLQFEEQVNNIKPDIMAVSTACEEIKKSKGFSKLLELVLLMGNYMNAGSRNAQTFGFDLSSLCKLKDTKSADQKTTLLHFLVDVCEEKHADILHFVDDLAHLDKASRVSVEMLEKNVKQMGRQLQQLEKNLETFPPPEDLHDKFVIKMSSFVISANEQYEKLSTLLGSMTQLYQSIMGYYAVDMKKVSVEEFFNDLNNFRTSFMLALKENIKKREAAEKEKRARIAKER
Procedure, shortened: as §1

mDia3-FH2 [4] = biological target: T2, mDia3-FH2; test: pyrene-actin polymerization assay, actin assembly by mDia3-FH2; format: biochemical; conditions: at any concentration tested
Procedure, shortened: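 Pyrene-actin polymerization (emission 410 nm) with mDia3-FH2 in two formats: 10 nM mDia3-FH2 in test compound titrations for dose-response curves (IC50, Hill coefficient), and 2.5 nM mDia3-FH2 with or without 50 μM test compound. Fluorescence corrected for compound quenching.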

T1 sequence (O08808 748-1175): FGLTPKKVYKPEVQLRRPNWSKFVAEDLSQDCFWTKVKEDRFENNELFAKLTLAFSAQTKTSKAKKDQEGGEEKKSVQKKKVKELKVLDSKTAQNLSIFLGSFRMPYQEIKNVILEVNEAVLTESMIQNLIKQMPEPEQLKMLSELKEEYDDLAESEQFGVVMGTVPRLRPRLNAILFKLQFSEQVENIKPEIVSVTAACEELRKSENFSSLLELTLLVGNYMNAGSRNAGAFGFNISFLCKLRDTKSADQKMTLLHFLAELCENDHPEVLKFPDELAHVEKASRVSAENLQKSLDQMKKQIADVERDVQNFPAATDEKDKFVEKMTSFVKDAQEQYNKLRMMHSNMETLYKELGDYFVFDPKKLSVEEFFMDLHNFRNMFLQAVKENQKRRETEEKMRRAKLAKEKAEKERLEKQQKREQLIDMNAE
T2 sequence (O70566 625-1025 limits assumed): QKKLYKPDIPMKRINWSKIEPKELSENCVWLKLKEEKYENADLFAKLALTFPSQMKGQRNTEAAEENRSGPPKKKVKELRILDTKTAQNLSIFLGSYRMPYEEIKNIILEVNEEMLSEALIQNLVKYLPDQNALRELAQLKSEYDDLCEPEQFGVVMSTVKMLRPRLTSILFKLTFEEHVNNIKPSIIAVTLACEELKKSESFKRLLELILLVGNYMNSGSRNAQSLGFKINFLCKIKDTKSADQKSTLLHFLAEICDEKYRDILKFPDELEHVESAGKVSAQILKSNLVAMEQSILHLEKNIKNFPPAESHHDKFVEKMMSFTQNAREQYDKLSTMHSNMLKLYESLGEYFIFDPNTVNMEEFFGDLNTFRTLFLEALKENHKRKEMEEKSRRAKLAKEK

| binding to mDia3-FH2 by equilibrium dialysis (mDia3-FH2 [2]) | inhibition of FRL1 (FRL1-(FH1-FH2)) | Hill coefficient, inhibition of actin assembly by mDia1-FH2 (mDia1-FH2 [3]) | IC50 (mDia1-FH2 [3]) | maximal inhibition of INF2 activity (INF2-(FH1-FH2)) | inhibition of filament assembly by mDia2-FH2 compared with mDia1-FH2 (in words) (mDia2-FH2) | inhibitory activity toward actin assembly by mDia3-FH2 (in words) (mDia3-FH2 [4]) | SMILES | binding to mDia1-FH2 by equilibrium dialysis (mDia1-FH2 [1]) | inhibitory effect toward polymerization of actin alone (actin) |
| --- | --- | --- | --- | --- | --- | --- | --- | --- | --- |
| no binding | incomplete | 7.6 | 2.1 µM | ≤ 75% | comparable | no inhibitory activity | Nc1ccc(Br)cc1-c1nc2ccccc2[nH]c1=O [compound 2, 3-(2-amino-5-bromophenyl)-1H-quinoxalin-2-one] | effectively retained 2 in a dose-dependent manner | Neither 1 nor 2 shows any inhibitory effect |
|  |  | 2.4 | 0.49 µM |  |  |  | O=S(=O)(O)c1cc(O)c2c(N=Nc3c(S(=O)(=O)O)cc4cc(S(=O)(=O)O)cc(O)c4c3O)cc(S(=O)(=O)O)cc2c1 [compound 1, 2-(8-hydroxy-3,6-disulfo-1-naphthylazo)-1,8-dihydroxy-naphthalene-3,6-disulfonic acid] |  | Neither 1 nor 2 shows any inhibitory effect |
